# In ChEMBL document CHEMBL4680311, “Synthesis, characterization, in vitro SAR study, and preliminary in vivo toxicity evaluation of naphthylmethyl substituted bis-imidazolium salts” (Bioorg Med Chem, 2021):
# What was measured:
# [1] = system: NCI-H1975; experiment: Cytotoxicity against human NCI-H1975 cells assessed as cell growth inhibition measured after 72 hrs by MTT assay; format: functional, cell-based; settings: NCI-H1975, 72 h
# In short: (§1)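 Cells kept in RPMI 1640 with 10% FBS at 37 °C, 5% CO₂, passaged every 2–3 days; grown to confluence, seeded at 5,000–7,000 cells/well depending on line, incubated 24 h. Compounds dissolved in 1% DMSO, diluted in medium to 1, 4, 16, 32 μM (6 replicates each), 72 h exposure. MTT 3–4 h, medium aspirated, DMSO added, 15 min, OD 540 nm; IC50 relative to untreated cells.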
# [2] = system: A549; experiment: Cytotoxicity against human A549 cells assessed as cell growth inhibition measured after 72 hrs by MTT assay; format: functional, cell-based; settings: A549, 72 h; in short: as §1
# [3] = system: NCI-H23; experiment: Antiproliferative activity against human NCI-H23 cells assessed as cell growth at 10 uM incubated for 48 hrs by sulforhodamine B assay relative to control; format: functional; settings: read-out: Activity
# In short: (§2)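 NCI DTP NCI-60 one-dose screen on the NSCLC panel. Cells were seeded at densities set by doubling rate and incubated 24 h. They were then exposed to a single 10 μM dose for 48 h. Each value is a growth percentage relative to the initial cell population: positive means net growth, negative means net cell kill.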
# [4] = system: NCI-H322M; experiment: Antiproliferative activity against human NCI-H322M cells assessed as cell growth at 10 uM incubated for 48 hrs by sulforhodamine B assay relative to control; format: functional; settings: read-out: Activity; in short: as §2
# [5] = system: A549; experiment: Antiproliferative activity against human A549/ATCC cells assessed as cell growth at 10 uM incubated for 48 hrs by sulforhodamine B assay relative to control; format: functional; settings: read-out: Activity; in short: as §2
# [6] = system: NCI-H226; experiment: Antiproliferative activity against human NCI-H226 cells assessed as cell growth at 10 uM incubated for 48 hrs by sulforhodamine B assay relative to control; format: functional; settings: read-out: Activity; in short: as §2
# [7] = system: HCC827; experiment: Cytotoxicity against human HCC827 cells assessed as cell growth inhibition measured after 72 hrs by MTT assay; format: functional, cell-based; settings: HCC827, 72 h; in short: as §1
# [8] = system: HOP-62; experiment: Antiproliferative activity against human HOP-62 cells assessed as cell growth at 10 uM incubated for 48 hrs by sulforhodamine B assay relative to control; format: functional; settings: read-out: Activity; in short: as §2
# [9] = system: EKVX; experiment: Antiproliferative activity against human EKVX cells assessed as cell growth at 10 uM incubated for 48 hrs by sulforhodamine B assay relative to control; format: functional; settings: read-out: Activity; in short: as §2
# [10] = system: HOP-92; experiment: Antiproliferative activity against human HOP-92 cells assessed as cell growth at 10 uM incubated for 48 hrs by sulforhodamine B assay relative to control; format: functional; settings: read-out: Activity; in short: as §2
# [11] = system: NCI-H460; experiment: Cytotoxicity against human NCI-H460 cells assessed as cell growth inhibition measured after 72 hrs by MTT assay; format: functional, cell-based; settings: NCI-H460, 72 h; in short: as §1
# [12] = system: NCI-H460; experiment: Antiproliferative activity against human NCI-H460 cells assessed as cell growth at 10 uM incubated for 48 hrs by sulforhodamine B assay relative to control; format: functional; settings: read-out: Activity; in short: as §2
# [13] = system: NCI-H522; experiment: Antiproliferative activity against human NCI-H522 cells assessed as cell growth at 10 uM incubated for 48 hrs by sulforhodamine B assay relative to control; format: functional; settings: read-out: Activity; in short: as §2
SMILES,IC50 [1] [µM],IC50 [2] [µM],growth at 10 µM [3] [%],growth at 10 µM [4] [%],growth at 10 µM [5] [%],growth at 10 µM [6] [%],IC50 [7] [µM],growth at 10 µM [8] [%],growth at 10 µM [9] [%],growth at 10 µM [10] [%],IC50 [11] [µM],growth at 10 µM [12] [%],growth at 10 µM [13] [%]
c1ccc2cc(Cn3cc[n+](CCn4cc[n+](Cc5ccc6ccccc6c5)c4)c3)ccc2c1,> 30,> 30,88.9,86.4,64.1,82.7,> 30,86,91.4,79.2,14,,
c1ccc2cc(Cn3cc[n+](CCCCCCn4cc[n+](Cc5ccc6ccccc6c5)c4)c3)ccc2c1,6,< 1,30.5,76.2,38.6,69.6,12,55.8,37.3,59.9,2,24.6,33.1
c1ccc2cc(Cn3cc[n+](CCCCCn4cc[n+](Cc5ccc6ccccc6c5)c4)c3)ccc2c1,12,4,45.3,86.2,41.7,72.6,> 30,57,47.1,66,2,30.5,35.7
c1ccc2cc(Cn3cc[n+](CCCn4cc[n+](Cc5ccc6ccccc6c5)c4)c3)ccc2c1,> 30,22,77.8,84.4,62.3,81.9,> 30,67.2,82.7,67.5,20,75.3,56.6
c1ccc2cc(Cn3cc[n+](Cn4cc[n+](Cc5ccc6ccccc6c5)c4)c3)ccc2c1,> 30,> 30,88.3,87.6,70.8,92.6,> 30,84.2,89.4,67,16,,51
